Our source for the inhibition, IC50 and IC10 values is ChEMBL document CHEMBL2375241, “Dioscin restores the activity of the anticancer agent adriamycin in multidrug-resistant human leukemia K562/adriamycin cells by down-regulating MDR1 via a mechanism involving NF-κB signaling inhibition” (J Nat Prod, 2013).

Calls of active or inactive are those of the source. No cut-off for these calls is given here.

Common to all, as to assay type: cell-based
Data set [1] is described as follows: Inhibition of NFkappaB signaling in human K562/ADR cells assessed as downregulation of MDR1 mRNA expression at 0.3 uM measured for 24 hrs by qRT-PCR analysis. The gist of the method:
(§1)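 K562/ADR cells exposed to 0.3 μM for 0–48 h, or to various concentrations for 24 h. RNA isolated with TRIzol, then qRT-PCR: 95 °C 30 s, then 40 cycles of 95 °C 5 s and 60 °C 20 s. MDR1 quantified by ΔΔCT against β-actin; triplicate.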

The test system of another data set is K562. Description: Cytotoxicity against human K562 cells assessed as cell viability after 48 hrs by MTT assay. The gist of the method:
(§2)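 Cells grown in RPMI 1640 with 10% FBS at 37 °C, 5% CO2; K562/ADR kept off ADR for 2 weeks before use. Cells seeded at 4 × 10^3 per well, exposed to 0.1–100 μM for 48 h. MTT added for 4 h, then SDS–isobutanol–HCl solubilisation overnight, absorbance read at 570 nm. IC50 from three experiments.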

The nature of data set [2]: Inhibition of NFkappaB signaling-mediated MDR1 activity in human K562/ADR cells assessed as increase in intracellular accumulation of adriamycin at 0.3 uM incubated for 24 hrs followed by adriamycin addition measured after 1 hr by flow cytometric analysis relative to K562 cells. Put shortly: (§3)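 K562/ADR cells, 4 × 10^6 per well, pretreated with 0.3 μM for 24 h at 37 °C; K562 and untreated K562/ADR run alongside. All incubated with 25 μM ADR for 1 h at 37 °C and washed three times with ice-cold PBS. ADR autofluorescence read by flow cytometry (ex 488 nm, em 575 nm) as mean intensity; three experiments.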

Data set [3] is described as follows: Inhibition of NFkappaB signaling in human K562/ADR cells assessed as downregulation of MDR1 expression at 0.3 uM measured for 24 hrs by Western blot analysis. The gist of the method:
(§4)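 K562/ADR cells treated with 0.3 μM for 0–48 h, or with various concentrations for 24 h, at 37 °C. Total protein extracted and 60 μg run on 10% SDS-PAGE, then PVDF. Blots probed with MDR1 antibody (1:100) and β-actin (1:500), detected by ECL. Band density normalised to β-actin; triplicate.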

Data set [4] in a line: Inhibition of NFkappaB signaling in human K562/ADR cells assessed as inhibition of TNFalpha-induced MDR1 promoter activity at 0.1 to 0.3 uM after 24 hrs by luciferase reporter gene assay. Put shortly:
(§5)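 Cells plated overnight, then transiently co-transfected with hMDR1-Luc or NF-κB-Luc plus pRL-SV Renilla plasmid by lipofection. Exposed to compound and TNF-α for 24 h. Firefly luciferase normalised to Renilla in a dual-luciferase readout.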

A short description of data set [5]: Inhibition of NFkappaB signaling in human K562/ADR cells assessed as downregulation of MDR1 mRNA expression at 0.3 uM measured after 24 to 48 hrs by qRT-PCR analysis. The gist of the method: as §1
The nature of data set [6]: Inhibition of NFkappaB signaling in human K562/ADR cells assessed as downregulation of MDR1 expression at 0.3 uM measured after 24 to 48 hrs by Western blot analysis. Put shortly: as §4
The nature of data set [7]: Inhibition of NFkappaB signaling-mediated MDR1 activity in human K562/ADR cells assessed as potentiation of adriamycin-induced cytotoxicity after 48 hrs by MTT assay.
Data set [8] can be described thus: Inhibition of NFkappaB signaling in human K562/ADR cells assessed as inhibition of TNFalpha-induced NFkappaB promoter activity at 0.1 to 0.3 uM after 24 hrs by luciferase reporter gene assay. The gist of the method:
as §5

Data set [9] concerns the target T1, NF-kappa-B inhibitor alpha (Homo sapiens) (UniProt P25963).
T1 sequence (whole entry): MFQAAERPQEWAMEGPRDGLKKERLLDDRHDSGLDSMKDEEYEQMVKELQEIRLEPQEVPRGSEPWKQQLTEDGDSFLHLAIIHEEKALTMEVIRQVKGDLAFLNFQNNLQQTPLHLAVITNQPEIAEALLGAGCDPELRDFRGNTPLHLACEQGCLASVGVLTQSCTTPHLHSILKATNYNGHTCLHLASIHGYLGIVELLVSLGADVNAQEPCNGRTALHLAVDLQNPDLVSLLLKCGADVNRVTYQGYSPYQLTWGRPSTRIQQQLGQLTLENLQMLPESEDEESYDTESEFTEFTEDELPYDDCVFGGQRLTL
Description: Inhibition of TNFalpha-induced IkappaB-alpha phosphorylation in human K562/ADR cells assessed as decrease in NKkappaB activity at 0.3 uM measured at 12 to 48 hrs by Western blot analysis. The gist of the method:
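K562/ADR cells incubated with 0.3 μM for 0–48 h, then TNF-α for 30 min. Lysates blotted for phospho-IκB-α Ser32/36 (1:1000) and β-actin, detected by ECL. Densities normalised to β-actin; three experiments.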

The nature of data set [10]: Inhibition of NFkappaB signaling in human K562/ADR cells assessed as inhibition of TNFalpha-induced MDR1 expression at 0.3 uM after 24 hrs by Western blot analysis. Put shortly: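 K562/ADR cells incubated 24 h with 0.3 μM plus 5 nM TNF-α. Lysates blotted for MDR1 (1:100) with β-actin (1:500) as loading control, detected by ECL. Densities normalised to β-actin; three experiments.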

Data set [11] in a line: Cytotoxicity against human K562/ADR cells assessed as cell viability after 48 hrs by MTT assay. Put shortly: as §2
Data set [12] in a line: Inhibition of NFkappaB signaling-mediated MDR1 activity in human K562/ADR cells assessed as increase in intracellular accumulation of adriamycin at 0.3 uM incubated for 24 hrs followed by adriamycin addition measured after 1 hr by flow cytometric analysis (reference value: 46.3%). The gist of the method: as §3

`C[C@@H]1CC[C@@]2(OC1)O[C@H]1C[C@H]3[C@@H]4CC=C5C[C@@H](O[C@@H]6O[C@H](CO)[C@@H](O[C@@H]7O[C@@H](C)[C@H](O)[C@@H](O)[C@H]7O)[C@H](O)[C@H]6O[C@@H]6O[C@@H](C)[C@H](O)[C@@H](O)[C@H]6O)CC[C@]5(C)[C@H]4CC[C@]3(C)[C@H]1[C@@H]2C` [DIOSCIN]: the inhibition was determined as 93.1% in data set [1]; 59.8% in data set [2]; 91.4% in data set [3]; 97.8% in data set [5]; 84.7% in [6]; 78.4% in data set [12]. Also, the IC50 with K562 (Homo sapiens, K562, 48 h) came to 4.7 µM; in [11] (Homo sapiens, K562/Adr), 3.3 µM. Further, the IC10 amounted to 0.4 µM with K562 (human, k562, 48 h) and 0.3 µM in data set [11] (human, k562/adr). Also, the inhibition result in [4], in data set [7], in data set [8], in data set [9] and in [10] was “Active” throughout.
